The entries come from a sample that favours hits as a whole.
NALP1 yeast inh = NALP1 inflammasome inhibitors in reconstituted yeast, colorimetric, S. cerevisiae, triplicate retest; inhibition, % at 10 µM; hit rate 0.61% among 280,000; S. cerevisiae NALP1/ASC/caspase-1 growth, X-gal OD620, 72 h; in the data active = inhibition mostly above about 24%, no sharp cut-off; inactive = mostly below about 32%
T cruzi repl = inhibitors of intracellular T. cruzi growth, primary screen, luminescence, NIH3T3 host cells | hit rate 1.4% among 300,000 | T. cruzi beta-gal in NIH3T3, 90 h | inhibition, % (test concentration not listed);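 active = mean inhibition across valid replicates above about 55%, limit read from the data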;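 also: signal also drops with host cell toxicity which is not excluded here; higher percent means less beta-gal luminescence so fewer parasites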
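Test system: β-gal T. cruzi (Tulahuen C4) inside NIH/3T3 cells / Quantity: 5,000 cells/well / Measured by: luminescence from GalScreen with 0.05% NP40, read after 60 min / Medium: DMEM plus 2% FBS / Measure: parasite load inhibition, % / Reagent: Tulahuen C4 trypomastigotes, 5000/well / Schedule: co-culture of at least 90 h after 3 h attachment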
NLRP3 yeast inh = NALP3 inflammasome inhibitors in reconstituted yeast, primary screen, luminescence, uHTS. AID 2825, 2010. hit rate 0.39% among 330,000. Yeast reconstituted NLRP3/ASC/caspase-1, beta-gal luminescence, 24 h. inhibition, % at 10 µM;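 active = inhibition of 50% or more; inactive = inhibition below 50%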
PolyA inh = polyadenylation inhibitors in yeast reporter cells, primary screen, luminescence, S. cerevisiae. S. cerevisiae SKY197-pL101 polyadenylation reporter, beta-gal luminescence; efflux-impaired pdr1/pdr3 knockout yeast; score 100 = 6 SD above DMSO. hit rate 0.02% among 300,000. activity score, % at 12 µM;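 active = lowest replicate activity score at least 50, where 100 means six control SD above control mean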;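 also: yeast exposed to compound for 9 h at 30 °C; higher score means more reporter readthrough which indicates perturbed polyadenylation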
Lmaj promast = Leishmania major promastigote growth inhibition, primary screen | Leishmania major promastigotes, resazurin fluorescence viability | inhibition, % at 10 µM | hit rate 9% among 200,000; in the data active = inhibition above about 50%;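 also: promastigotes grown with compound for 44 hours at 28 °C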
Calb FLC = C. albicans growth inhibition with fluconazole, primary screen, CaCi-2 strain, Alamar Blue fluorescence; hit rate 0.57% among 300,000; C. albicans CaCi-2 + fluconazole, 48 h; AID 1979, 2009; growth inhibition, % (no concentration beside the values);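 active = growth inhibition above about 58% in most replicates, limit read from the data, passing the limit was not always enough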;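 also: all wells also contain fluconazole at 8 µg/ml as a sub-toxic cotreatment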
Hits are given with their value; n = inactive; u = inconclusive; x = no result shown.

SMILES | NALP1 yeast inh | T cruzi repl | NLRP3 yeast inh | PolyA inh | Lmaj promast | Calb FLC
C=C1SC(Nc2c(C)cc(C)cc2C)=NC12CCCCC2 | n | 67 | n | n | x | n
COc1ccc(C2CC(c3ccccc3)=NN2C(=O)COC(=O)c2cccc(S(=O)(=O)N3CCOCC3)c2)cc1 (configuration not stated) | n | 72 | n | n | n | n
Cc1nc2scc(-c3ccccc3)c2c(=O)n1N=C1C=CC(=O)C=C1 | n | 67 | n | n | n | n
Cc1cc(NC(=O)CSc2nc(=O)cc(N)n2-c2ccc(Cl)cc2)no1 | n | n | n | n | n | n
CCn1c2ccccc2c2cc(NC(=O)CSc3nnc(-c4cccc(F)c4)o3)ccc21 | n | n | n | n | n | n
COc1ccc(C(c2nnnn2Cc2ccc(F)cc2)N2CCN(c3ccccc3)CC2)cc1 (configuration not stated) | n | n | n | n | 74 | n
Cc1cc(NS(=O)(=O)Cc2ccccc2)no1 | n | n | n | n | n | n
COc1ccc([N+](=O)[O-])cc1NS(=O)(=O)c1cccc(C(=O)NCCCN2CCCC2=O)c1 | x | x | n | x | x | x
COCCN(C(=O)COC(=O)c1cc(C)oc1C)c1c(N)n(Cc2ccccc2)c(=O)[nH]c1=O | x | n | n | n | x | n
COc1ccc(C2c3c(-c4ccccc4O)n[nH]c3C(=O)N2Cc2ccco2)cc1OC (configuration not stated) | n | n | n | n | x | n
FC(F)(F)c1cccc(NC(=S)NCc2ccccc2)c1 | n | n | n | n | n | n
Cc1ccc(S(=O)(=O)N2CCN(c3ccc(C(=O)N4CCOCC4)cc3[N+](=O)[O-])CC2)cc1 | n | n | n | n | 61 | n
Cc1cc([N+](=O)[O-])cc(C)c1OCC(=O)N/N=C/c1ccc(OC(=O)c2ccccc2Br)cc1 | n | n | n | n | 85 | n
Cc1c(Cl)cccc1NC(=S)NCc1ccc(Cl)cc1 | x | n | n | n | n | n
CCCc1cc(=O)n2nc(N3CCC(C(=O)N4CCN(c5ccc(OC)cc5)CC4)CC3)sc2n1 | n | n | n | n | x | n
Nc1nc(Nc2ccc(Cl)cc2)nc2ccccc12 | n | n | n | x | 92.9 | n
COc1ccc(/C=C2/C(=O)N(c3ccccc3)N=C2C)cc1OC | n | n | n | n | x | n
N#C/C(=C(/O)COc1ccc(Cl)cc1)c1nc2ccccc2s1 | n | n | n | n | n | 94
O=c1cc(O)sc2ccccc12 | n | n | n | n | n | n
Cc1nccn1S(=O)(=O)c1ccc(Br)cc1Br | n | n | x | n | 85.9 | n
Cc1cccc(OCCSc2nc3ncnc(N)c3[nH]2)c1 | n | n | n | n | n | n
COc1ccccc1-n1c(C)c(C(C)=O)c2cc(O)ccc21 | n | n | n | n | x | n
CCOC(=O)c1c(NC(=O)CSc2ccccc2C(=O)O)sc(C)c1C | n | n | n | n | n | n
O=C(NCc1ccccn1)NC12CC3CC(CC(C3)C1)C2 | n | n | n | n | n | n
CCC(C)c1ccc(NC(=O)C2CC3CCC2C3)cc1 (configuration not stated) | x | n | n | n | x | n
SMILES | NALP1 yeast inh | T cruzi repl | NLRP3 yeast inh | PolyA inh | Lmaj promast | Calb FLC
COc1ccc(C(=O)NCCS(=O)(=O)N(C)C2CCCCC2)cc1 | x | n | n | n | x | n
Cc1cc(C)nc(NC(=NCCc2c[nH]c3ccccc23)NC(=O)Nc2ccc(Cl)cc2)n1 | n | n | n | n | 73.1 | n
CC(C)CCN1CCN(Cc2cnc(-c3ccccc3)s2)CC1CCO (configuration not stated) | n | n | n | n | 88.0 | n
COc1ccccc1CNC(=O)c1cccc(S(=O)(=O)N(C)c2ccccc2)c1 | x | x | n | x | x | x
COc1cccc(/C=N/Nc2nc(Nc3ccc([N+](=O)[O-])cc3)nc(N3CCCC3)n2)c1O | n | 54.9 | n | n | 100.4 | 72.1
CCCCCCCCC(=O)N/N=C/c1ccccn1 | n | n | n | n | n | n
CCOC(=O)c1ccc(NC(=S)N2CCSC2c2c(F)cc(F)cc2F)cc1 (configuration not stated) | n | n | n | n | n | n
COc1ccc(C2=NN3C(=O)c4c(ccc(OC)c4OC)C3C2)cc1 (configuration not stated) | n | n | n | n | 60 | n
O=C(Nc1cnc2ccccc2c1)c1ccncc1 | n | n | n | n | n | n
O=C(C1CCN(C2CCN(C/C(Cl)=C/c3ccccc3)CC2)CC1)N1CCOCC1 | n | n | n | n | 96.9 | n
O=C(CCN1CCOCC1)c1ccc(Cl)cc1 | n | 75 | n | n | 72 | n
O=C(NCc1ccccn1)C(=O)Nc1nc(C23CC4CC(CC(C4)C2)C3)cs1 | n | n | n | n | 68 | n
COc1ccccc1CCC(=O)OC(C)C(=O)Nc1c(C)n(C)n(-c2ccccc2)c1=O (configuration not stated) | x | n | n | n | x | n
CC(Sc1nnc(-c2cccs2)n1-c1ccccc1)C(=O)NCc1ccc2c(c1)OCO2 (configuration not stated) | n | n | n | n | 91.2 | n
O=C(/C=C/c1ccc(Cl)cc1Cl)N(Cc1ccccc1)C1CCS(=O)(=O)C1 (configuration not stated) | n | n | n | n | 84.1 | n
Cc1cc(C)n(-c2ccc(C(=O)OCC(=O)Nc3ccccc3[N+](=O)[O-])cc2)n1 | n | n | n | n | n | n
CCCCNC(=O)C1CCN(C/C(C)=C/c2ccccc2)CC1 | n | n | n | n | 90.7 | n
CCCN(CC(=O)Nc1cc(Cl)cc(Cl)c1)CC(=O)Nc1ccc(F)c(F)c1F | n | n | n | n | 63 | n
COc1ccc(Nc2ncnc3sc(C)cc23)c(OC)c1 | n | n | n | n | x | n
Cc1ccc(C)c(OCCOCCN2CC(C)OC(C)C2)c1C (configuration not stated) | n | n | n | n | 91 | n
COc1ccc(-c2cc(C)no2)cc1S(=O)(=O)N1CCN(c2ccccc2F)CC1 | n | n | n | n | x | n
COc1ccc(C(C(=O)NC2CCCC2)N(C(=O)c2snc(-c3ccc(F)cc3)c2N)c2ccccc2)cc1 (configuration not stated) | n | n | n | n | n | u
c1ccc2[nH]c(-c3cnco3)cc2c1 | n | n | n | n | x | n

Screening data deposited in PubChem by several laboratories.
